Rows were chosen to be rich in hits. Some 1.8% of all compounds tested hit in one or more screens of this group.
697 NFkB inh = inhibitors of the PMA/ionomycin-induced NF-kB reporter in 697 B cells; 0.33% of 330,000 active; inhibition, % at 4 µM; 697 B-cell NF-kB luciferase reporter, 16 h; in the data active = inhibition above about 35%
GalR3 antagonist = human GalR3 antagonism | O60755 | HEK293 GalR3-CNG cAMP membrane potential fluorescence; galR3 body fused to GalR1 C-terminus | inhibition, % at 3 µM | 0.44% of 360,000 active;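 active = inhibition above the screen-wide average plus 3 SD, cut at about 13% in these data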;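 note: forskolin and galanin both at EC90 stimulate the cells; cAMP rise reported by CNG channel membrane potential dye signal; 0% = forskolin plus galanin with DMSO and 100% = forskolin alone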
Target sequence (O60755 1-299 limits assumed): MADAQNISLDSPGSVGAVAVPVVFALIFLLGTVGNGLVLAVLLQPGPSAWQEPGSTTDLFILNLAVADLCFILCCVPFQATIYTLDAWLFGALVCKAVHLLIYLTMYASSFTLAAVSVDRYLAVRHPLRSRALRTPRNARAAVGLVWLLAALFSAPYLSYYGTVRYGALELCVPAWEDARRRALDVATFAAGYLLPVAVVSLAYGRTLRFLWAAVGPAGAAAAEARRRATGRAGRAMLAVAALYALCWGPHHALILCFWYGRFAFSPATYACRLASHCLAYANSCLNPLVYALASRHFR
NR2E3 ag-1 = activates human photoreceptor nuclear receptor NR2E3; Q9Y5X4; GST-NR2E3/biotin-RetCOR TR-FRET, 1536-well; inhibition of corepressor binding, % at 4.78 µM; 0.12% of 320,000 active;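 active = percent inhibition above the cutoff of mean plus 3 SD of all tested compounds, set per screening campaign, cut at about 20% in these data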;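 note: 0% = DMSO wells and 100% = biotin wells as full block of FRET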
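System: GST-NR2E3 and biotin-RetCOR proteins; probe or stimulus: 7 nM biotin-RetCOR; doses: compound at 4.8 µM, single dose; schedule: Compound–protein incubation for 5 h at 4 °C; detection: time-resolved FRET; read-out: percent inhibition; controls: biotin wells as high control, 0.6% DMSO wells as low control; format: 1536-well plates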
NR2E3 ag-2 = activates human NR2E3 receptor. inhibition of corepressor binding, % at 3.98 µM. 0.35% of 360,000 active. CHO-S Gal4-NCOR/VP16-NR2E3 two-hybrid, luciferase. Q9Y5X4;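 active = inhibition above the mean of all tested compounds plus 3 SD, cut at about 70% in these data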;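 note: 0% = DMSO with NR2E3 transfected cells and 100% = cells lacking NR2E3 construct; higher means lower luciferase signal from less NR2E3 corepressor binding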
Jurkat NFkB inh = lowers PMA/ionomycin-induced NF-kB signal in Jurkat cells | PMA/ionomycin-induced NF-kB luciferase reporter, luminescence | 0.53% of 330,000 active | inhibition, % at 4 µM; in the data active = inhibition above about 50%
Gli-Sufu block = Gli-Sufu pathway antagonism; inhibition, % at 5 µM; Sufu-KO-LIGHT fibroblasts, Gli luciferase reporter luminescence; 0.74% of 340,000 active;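 active = inhibition above about 55%, limit read from the data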;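 note: 0% = DMSO-treated cells and 100% = wells with medium but no cells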
GalR3 conf = confirmation of human galanin receptor 3 antagonists | shares compounds with GalR3 antagonist | HEK293 GalR3 CNG cAMP biosensor, membrane potential fluorescence; galR3 fused to GalR1 carboxy tail; challenged with forskolin and galanin at EC90 | inhibition, % at 3 µM | 59% of 1,600 active | AID 652245;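 active = inhibition above the primary screen's cutoff, the mean inhibition of all screened compounds plus 3 SD, cut at about 13% in these data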;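 note: 0% = forskolin plus galanin and 100% = forskolin alone with DMSO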
CNG parental = acts as nonspecific agonist in parental HEK-CNG cells; shares compounds with GalR3 antagonist; HEK293-CNG parental cells, cAMP membrane potential fluorescence; normalised: DMSO wells 0%, forskolin wells 100%; activation, % at 3 µM; 10% of 1,600 active; in the data active = activation above about 1.3%
* = called active by the depositor; . = no result shown.

SMILES	697 NFkB inh	GalR3 antagonist	NR2E3 ag-1	NR2E3 ag-2	Jurkat NFkB inh	Gli-Sufu block	GalR3 conf	CNG parental
Cc1ccc(N=C2NC(=O)/C(=C/c3cccnc3)S2)cc1C	10	15*	-1	18	14	-4	4	0
NC(=O)C1CCN(C(=O)c2ccc3nc(N4CCCCC4)sc3c2)CC1	-80	16*	-1	-49	-38	-36	1	0
CC(C)(C)N1C(=O)[C@H]2[C@@H](c3ccc(Br)cc3)N3C(=O)N(c4ccccc4)C(=O)[C@@]3(Cc3ccccc3)[C@H]2C1=O	18	.	1	5	24	5	2	-1
O=C(c1ccc([N+](=O)[O-])s1)N1CCN(c2ccccc2)CC1	14	50*	1	21	28	7	-5	0
Cc1cc(C)c(S(=O)(=O)N2C[C@H]3CON(C)[C@H]3C[C@H]2c2ccc(-n3ccnc3)cc2)c(C)c1	.	-6	.	.	.	.	.	.
CCOc1cccc(CN2CCN(CCCc3ccccc3)C(CCO)C2)c1O (stereo not drawn)	-42	-9	-4	-13	5	43	.	.
CC(=O)Nc1ccc(OCC(O)Cn2c3ccccc3c3ccccc32)c(C)c1 (stereo not drawn)	-33	15*	1	-33	11	1	41*	-2
O=C(COC(=O)c1ccco1)NCCc1ccc(Cl)cc1	-26	-4	4	-17	-14	2	.	.
O=C(NCCOc1ccccc1)c1n[nH]c(=O)c2ccccc12	6	20*	3	-32	-5	-4	1	0
OCC[C@@H]1C[C@@H](O)[C@H](O)[C@]2(CCc3ccccc3O2)O1	16	.	4	-9	6	-8	18*	0
NC(=O)c1ncn([C@@H]2O[C@H](C(=O)N[C@H](Cc3c[nH]c4ccccc34)C(=O)N3CCN(C(=O)N4CCOCC4)CC3)[C@@H](O)[C@H]2O)n1	.	-8	.	.	.	.	.	.
Cc1ccc(CSCCNC(=O)c2ccc(C)cc2)cc1	-7	-2	1	-1	-3	-3	.	.
COc1ccc(CC(=O)Nc2cccc(S(=O)(=O)N3CCCC3)c2)cc1OC	-2	85*	-4	46	31	20	28*	-1
O=C(O)COn1c(-c2ccc(Cl)cc2)nc2ccc(Cl)cc21	-119	30*	-4	-132	-139	-7	14*	0
O=C(N/N=C\c1ccc(Cl)s1)c1ccc(Cn2cccn2)o1	17	1	0	-46	3	2	.	.
Cc1ccc(C(=O)N2CCN(c3ccc(NC(=S)NC(=O)c4cccs4)cc3)CC2)cc1	-28	0	2	-2	-10	23	.	.
Cc1nc(N2N=C(c3ccc(Cl)cc3)CC2c2ccco2)sc1C(=O)N(C)C (stereo not drawn)	-87	21*	4	-78	-42	-26	7	1
COc1cccc(/C=C2\SC(=S)N(NC(=O)c3ccncc3)C2=O)c1	-12	14*	4	-10	4	0	0	0
CSc1ccc(C#N)cc1NC(=O)c1ccccc1C	12	15*	3	-24	-7	4	13*	0
COc1ccc(-n2c(C)c(C(C)=O)c(C(C)=O)c2C)cc1	12	-4	4	-12	-14	-1	.	.
CCOC(=O)C1CCCN(C(=O)c2ccccc2[N+](=O)[O-])C1 (stereo not drawn)	-16	55*	-2	-19	2	2	3	0
COc1ccc(CNC(=O)CN(C(=O)CCC(=O)Nc2ccccn2)c2cccc(C)c2)cc1	32	13*	-1	-32	-4	4	30*	1.3*
Cc1ccc(S(=O)(=O)NCc2ccc3c(c2)OCO3)cc1	.	-5	.	.	.	.	.	.
CCOC(=O)Cc1csc(NC(=O)c2sc3nc4ccc(C)cc4cc3c2N)n1	-26	-2	5	-21	-17	-1	.	.
c1ccc(-c2ccc(C3=Nn4c(nnc4-c4cccs4)SC3)cc2)cc1	20	16*	1	-3	-5	-4	46*	1.8*
SMILES	697 NFkB inh	GalR3 antagonist	NR2E3 ag-1	NR2E3 ag-2	Jurkat NFkB inh	Gli-Sufu block	GalR3 conf	CNG parental
O=C(CCC(=O)N1CCOc2ccccc21)NCCN1CCOCC1	17	.	1	-23	1	7	.	.
CCCCCn1c(C)c(CC(=O)Nc2ccc(Oc3cccnc3)c(C)c2)c2ccccc21	.	-7	.	.	.	.	.	.
OC(c1ccccc1)(c1ccccc1)C1CCN(CCCOc2cccnc2)CC1	.	0	.	.	.	.	.	.
COc1ccc(-n2c(=S)[nH]c3cc(C(=O)Nc4ccc(C)c(F)c4)ccc3c2=O)c(OC)c1	-11	-7	1	18	15	37	.	.
CCOc1ccc(CN(C(=O)c2ccccn2)c2ccc(OC)c(Cl)c2)cc1	-46	-9	1	-36	-41	7	.	.
CCOC(=O)/C(=C/c1ccc(OC(F)F)cc1)C1=Nn2c(nnc2-c2ccc(Cl)cc2)SC1	.	4	.	-13	.	10	.	.
CC(C)(C)CN1C(N)=NC[C@@H]1Cc1ccccc1	9	.	-1	-14	12	6	4	0
CCc1onc(C)c1C(=O)Nc1ccc2c(c1)OCO2	6	.	0	-23	-5	1	5	0
COc1ccccc1C(=O)Nc1cc2c(cc1C(=O)O)OCCCO2	14	13*	-2	-31	-2	22	3	0
Cc1noc(C)c1C(=O)N(C)CC(=O)Nc1ccc(F)c(F)c1F	-5	-3	3	-11	-8	-14	.	.
COC(=O)C1=C(C)N(Cc2ccccc2C(F)(F)F)C(=NCc2ccccc2C(F)(F)F)NC1c1ccc(F)cc1 (stereo not drawn)	.	-2	.	.	.	.	.	.
Clc1ccc(-c2csc(Nc3ccccc3)[n+]2Cc2ccco2)c(Cl)c1	.	-10	.	-63	.	-58	.	.
Cc1ccc(NS(=O)(=O)c2ccc3[nH]c(=O)[nH]c3c2)c(C)c1	9	5	-1	-3	-6	-2	.	.
Cc1ccc(CNC(=O)c2ccc(N3CCC4(CC3)CC(c3cccc(Br)c3)=NO4)c(NC(=O)c3ccccc3)c2)cc1	23	14*	3	-3	24	9	23*	1
Cc1cc(C(=O)CSc2nnc(-c3ccccc3)n2-c2ccccc2)c(C)n1-c1ncn[nH]1	-1	-3	-1	13	-13	8	.	.
COC(=O)c1ccc(N2CCN(CC(=O)c3ccc(-c4ccccc4)cc3)CC2)c([N+](=O)[O-])c1	-12	.	5	-79	1	1	7	0

Compound activity as filed in PubChem BioAssay.
